Data set [1] has as its system luteinizing hormone (LH). The data set can be described thus: Pharmacodynamics: plasma LH. In kind it is in vivo, female Sprague–Dawley rats. Conditions: rats, triptorelin 9 μg/kg s.c., ELISA, n = 8. The procedure, abridged:
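Six-week-old female rats (200 g ± 20 g) with similar cycles were split randomly into two groups of eight. One group received subcutaneous drug solution (9 μg/kg). The other received the microneedle patch (9 μg/kg) on shaved back skin, finger-pressed 3 min before the base was removed. Orbital-plexus blood was taken into heparinised tubes at 0.5–48 h and plasma stored at −80 °C. LH was measured by ELISA kit.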

The conditions of data set [2]: stated in introduction; ref Bethesda, [2012]; cited from earlier work.
Data set [3] can be described thus: Pharmacokinetics of triptorelin in rats. Format: in vivo, female Sprague–Dawley rats. The procedure, abridged:
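Female rats aged 6 weeks were randomised into two groups (n = 8). One group received a 9 μg/kg subcutaneous solution and the other a 9 μg/kg microneedle patch on shaved back skin, pressed 3 min. Heparinised orbital-plexus blood was sampled at 0.5, 1, 2, 4, 8, 24 and 48 h. Plasma was centrifuged, stored at −80 °C and assayed by LC–MS/MS. PK parameters were computed from concentration–time profiles.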

[4] abbreviates: female, Sprague-Dawley, rat, plasma, sc, 9 ug/kg.

What is called AUC(0-t) is exposure summed from dosing to a finite time, without extrapolation to infinity. By Cmax is commonly meant the maximum level reached in the sampled fluid or tissue. A word on the Tmax: it is the time at which the peak concentration occurs. As usually defined, the half-life is the time in which the quantity being followed falls by half. Read a high half-life as slow decline. Regarding `CC(C)C[C@H](NC(=O)[C@@H](Cc1c[nH]c2ccccc12)NC(=O)[C@H](Cc1ccc(O)cc1)NC(=O)[C@H](CO)NC(=O)[C@H](Cc1c[nH]c2ccccc12)NC(=O)[C@H](Cc1c[nH]cn1)NC(=O)[C@@H]1CCC(=O)N1)C(=O)N[C@@H](CCCNC(=N)N)C(=O)N1CCC[C@H]1C(=O)NCC(N)=O` [triptorelin, Triptorelin acetate], the “plasma LH levels at 48 h” value in data set [1] was “returned to a normal physiological state”. In addition, the “enhanced activity compared with GnRH” value in data set [2] is 100 fold. In addition, in data set [3] (setting [4]), the AUC(0-t) amounted to 8.65 ± 0.41 ng·h/mL, the peak level (Cmax) was 10.5 ± 0.6 ng/mL, the Tmax stood at 30 min and the half-life is 127 ± 3 min. Also, the “triptorelin concentration in plasma at 24 h” value in data set [3] (rats, 9 μg/kg s.c., 24 h, LC–MS/MS) is reported as “could not be detected”.
